Data published in ChEMBL document CHEMBL4052825, “Identification of Novel Coumestan Derivatives as Polyketide Synthase 13 Inhibitors against Mycobacterium tuberculosis” (J Med Chem, 2018).
In brackets after ≈: the same amount, converted by molar mass. Activity calls are given as the source filed them. The rule behind the calls is not given here.

What was measured:
[1] = test system: Mycobacterium tuberculosis H37Rv; test: Inhibition of PKS13 in Mycobacterium tuberculosis H37Rv assessed as reduction in bacterial growth after […] by MABA
Vero = test: Cytotoxicity against African green monkey Vero cells after 72 hrs by MABA; assay type: cell-based; settings: Chlorocebus sabaeus
[2] = Selectivity index, ratio of IC50 for African green monkey Vero cells to MIC=<90 for Mycobacterium tuberculosis H37Rv; assay type: toxicity; settings: read-out: Selectivity Index
Outline: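 Vero (African green monkey kidney) cytotoxicity IC50 by MABA, divided by the MABA MIC against M. tuberculosis H37Rv to give SI = IC50/MIC.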

MRC5 = test: Cytotoxicity against human MRC5 cells after 48 hrs by CellTiter96 AQueous one solution assay; assay type: cell-based; settings: MRC5, 48 h
Outline: (§1)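 Human cell cytotoxicity. QSG-7701 and HEK293 grown in DMEM; MRC-5 and HFL-1 grown in DMEM/F12. Both media carried 10% FBS with penicillin/streptomycin, 37°C, 5% CO2. Cells seeded at 5,000/well, incubated overnight, then exposed to compound for 48 h. CellTiter 96 AQueous One added for 1 h, absorbance read at 490 nm. IC50 is the mean of three independent experiments.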

HFL1 = test: Cytotoxicity against HFL1 cells after 48 hrs by CellTiter96 AQueous one solution assay; assay type: cell-based; settings: Homo sapiens, HFL1, 48 h; outline: as §1
[3] = Cytotoxicity against human QSG7701 cells after 48 hrs by CellTiter96 AQueous one solution assay; assay type: cell-based; settings: QSG7701, 48 h; outline: as §1
HEK293 = test: Cytotoxicity against human HEK293 cells after 48 hrs by CellTiter96 AQueous one solution assay; assay type: cell-based; settings: HEK293, 48 h; outline: as §1
[4] = test system: Mycobacterium tuberculosis; test: Antitubercular activity against Mycobacterium tuberculosis H37Rv infected in Balb/C mouse assessed as reduction in bacterial growth in mouse serum at 100 mg/kg, po administered via gavage after 30 to 120 mins by MABA; assay type: functional, organism-based
Outline: (§2)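 Oral serum inhibition titration. Six-week female BALB/c mice (20 g) gavaged with 100 mg/kg compound suspended in 0.5% carboxymethylcellulose. Isoniazid 10 mg/kg was the positive control and vehicle alone the negative control. Cardiac blood taken at 30, 60 and 120 min and serum separated. Serum two-fold serially diluted with 10^4 CFU M. tuberculosis H37Rv, incubated 7 days, read by MABA.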

[5] = test system: Mycobacterium tuberculosis; test: Antitubercular activity against Mycobacterium tuberculosis H37Rv infected in Balb/C mouse assessed as reduction in bacterial growth in mouse serum at 100 mg/kg, po administered via gavage after 30 mins dose by MABA; assay type: functional, organism-based; outline: as §2
[6] = Metabolic stability in human liver microsomes assessed as parent compound remaining at 10 uM after 60 mins in presence of NADPH; assay type: ADME, microsome; settings: read-out: Stability
[7] = Selectivity index, ratio of IC50 for human MRC5 cells to MIC=<90 for Mycobacterium tuberculosis H37Rv; assay type: toxicity; settings: read-out: Selectivity Index
[8] = Selectivity index, ratio of IC50 for human HFL1 cells to MIC=<90 for Mycobacterium tuberculosis H37Rv; assay type: toxicity; settings: read-out: Selectivity Index
[9] = Selectivity index, ratio of IC50 for human QSG7701 cells to MIC=<90 for Mycobacterium tuberculosis H37Rv; assay type: toxicity; settings: read-out: Selectivity Index
[10] = Selectivity index, ratio of IC50 for human HEK293 cells to MIC=<90 for Mycobacterium tuberculosis H37Rv; assay type: toxicity; settings: read-out: Selectivity Index
[11] = test system: Mycobacterium tuberculosis; test: Antitubercular activity against Mycobacterium tuberculosis by microdilution method; assay type: functional
Outline: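 Whole-cell MIC against M. tuberculosis strain H37Rv, measured by the microplate Alamar Blue assay (MABA) following a previously reported procedure; MIC values given in […].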

Row | Compound | MIC=<90 [1] | further results
1 | CCOC(=O)c1c(-c2ccc(OC)cc2)oc2ccc(O)c(CN3CCCCC3)c12 | 16 µg/mL | 
2 | CCOC(=O)c1c(-c2ccccc2)oc2ccc3c(c12)CN(C1CC1)CO3 | 16 µg/mL | 
3 | Cc1ccc2oc(=O)c3c(oc4ccc(O)c(CN5CCCCC5)c43)c2c1 | 0.5 µg/mL | IC50 (Vero): 8 µg/mL (≈ 22 µM); selectivity ratio [2]: 16
4 | CCOC(=O)c1c(-c2ccccc2)oc2ccc3c(c12)CN(C1CCCC1)CO3 | 2 µg/mL | 
5 | O=c1oc2ccccc2c2oc3ccc(O)c(CN4CCCCC4)c3c12 | 0.125 to 0.25 µg/mL | IC50 (Vero): 4 µg/mL (≈ 11.4 µM); selectivity ratio [2]: 16 to 32; IC50 (MRC5): > 50 µg/mL; IC50 (HFL1): > 50 µg/mL; IC50 [3]: > 50 µg/mL; IC50 (HEK293): > 50 µg/mL; Activity [4]: Active; Activity [5]: Active; remaining at 1 h, 10 µM [6]: 14.5%; selectivity ratio [7]: > 100; selectivity ratio [8]: > 100; selectivity ratio [9]: > 100; selectivity ratio [10]: > 100
6 | CCOC(=O)c1c(-c2ccc(C)cc2)oc2ccc3c(c12)CN(CC1CC1)CO3 | 4 µg/mL | 
7 | Cc1ccc2oc(=O)c3c(oc4ccc5c(c43)CN(CC3CC3)CO5)c2c1 | 4 µg/mL | 
8 | O=C(NCc1ccccc1)c1c(-c2ccccc2)oc2ccc(O)c(CN3CCCCC3)c12 | 16 µg/mL | 
9 | CCCN(CCC)Cc1c(O)ccc2oc(-c3ccccc3)c(C(=O)OCC)c12 | 8 µg/mL | 
10 | CCOC(=O)c1c(-c2ccccc2)oc2ccc(O)c(CN3CCCCC3)c12 | 2 µg/mL | 
11 | COc1ccc2oc(=O)c3c(oc4ccc5c(c43)CN(CC3CC3)CO5)c2c1 | 16 µg/mL | 
12 | CCOC(=O)c1c(-c2ccccc2)oc2ccc(O)c(CN3CCOCC3)c12 | > 64 µg/mL | 
13 | COc1ccc2oc(=O)c3c(oc4ccc(O)c(CN5CCCCC5)c43)c2c1 | 4 µg/mL | 
14 | CCOC(=O)c1c(-c2ccccc2)oc2ccc3c(c12)CN(CCC(C)C)CO3 | 4 µg/mL | 
15 | COc1ccc2c(c1)oc(=O)c1c2oc2ccc(O)c(CN3CCCCC3)c21 | 0.25 µg/mL | IC50 (Vero): 4 µg/mL (≈ 10.5 µM); selectivity ratio [2]: 16; IC50 (MRC5): > 50 µg/mL; IC50 (HFL1): 50.2 µg/mL (≈ 132 µM); IC50 [3]: 38.8 µg/mL (≈ 102 µM); IC50 (HEK293): > 50 µg/mL; Activity [4]: Active; remaining at 1 h, 10 µM [6]: 45.5%; selectivity ratio [7]: > 100; selectivity ratio [8]: > 100; selectivity ratio [9]: > 100; selectivity ratio [10]: > 100
16 | O=c1oc2cc(F)ccc2c2oc3ccc(O)c(CN4CCCCC4)c3c12 | 1 µg/mL | IC50 (Vero): 8 µg/mL (≈ 21.8 µM); selectivity ratio [2]: 8
17 | CCOC(=O)c1c(-c2ccccc2)oc2ccc(O)c(CN3CCCC3)c12 | 2 µg/mL | 
18 | CCOC(=O)c1c(-c2ccc(C(F)(F)F)cc2)oc2ccc(O)c(CN3CCCCC3)c12 | 8 µg/mL | 
19 | CCOC(=O)c1c(-c2cc(C)ccc2OC)oc2ccc3c(c12)CN(CC1CC1)CO3 | 8 µg/mL | 
20 | COc1ccc2c(c1)oc(=O)c1c2oc2ccc3c(c21)CN(CC1CC1)CO3 | 2 µg/mL | 
21 | CCOC(=O)c1c(-c2ccc(OC)cc2)oc2ccc3c(c12)CN(CC1CC1)CO3 | 2 µg/mL | 
22 | CCOC(=O)c1c(-c2ccc(OC)cc2OC)oc2ccc(O)c(CN3CCCCC3)c12 | 16 µg/mL | 
23 | CCOC(=O)c1c(-c2ccc(F)cc2OC)oc2ccc(O)c(CN3CCCCC3)c12 | 8 µg/mL | 
24 | CCOC(=O)c1c(-c2ccccc2)oc2ccc(OC)c(CN3CCCCC3)c12 | 16 µg/mL | 
25 | O=C(NC12CC3CC(CC(C3)C1)C2)c1c(-c2ccccc2)oc2ccc(O)c(CN3CCCCC3)c12 | > 64 µg/mL | 

Row | Compound | MIC=<90 [1] | further results
26 | CCOC(=O)c1c(-c2ccc(F)cc2)oc2ccc(O)c(CN3CCCCC3)c12 | 0.5 µg/mL | IC50 (Vero): 16 µg/mL (≈ 40.3 µM); selectivity ratio [2]: 32; Activity [4]: inactive
27 | O=C(O)c1c(-c2ccccc2)oc2ccc(O)c(CN3CCCCC3)c12 | > 64 µg/mL | 
28 | CCOC(=O)c1c(-c2cc(C)c(C)cc2OC)oc2ccc(O)c(CN3CCCCC3)c12 | 4 µg/mL | 
29 | O=c1oc2cc(Cl)c(Cl)cc2c2oc3ccc4c(c3c12)CN(CC1CC1)CO4 | > 64 µg/mL | 
30 | CCOC(=O)c1c(-c2ccccc2)oc2ccc(O)c(CN3CCC(C)CC3)c12 | 2.5 µM | IC50 (Vero): 16 µg/mL (≈ 40.7 µM); selectivity ratio [2]: 16; Activity [4]: inactive
31 | O=c1oc2cc(Br)ccc2c2oc3ccc(O)c(CN4CCCCC4)c3c12 | 1 µg/mL | IC50 (Vero): 8 µg/mL (≈ 18.7 µM); selectivity ratio [2]: 8
32 | O=c1oc2ccc(Br)cc2c2oc3ccc4c(c3c12)CN(CC1CC1)CO4 | 8 µg/mL | 
33 | CCOC(=O)c1c(-c2ccccc2)oc2ccc(O)c(CN3CCC(CO)CC3)c12 | 16 µg/mL | 
34 | Cc1cc2oc(=O)c3c(oc4ccc5c(c43)CN(CC3CC3)CO5)c2cc1C | 8 µg/mL | 
35 | CCOC(=O)c1c(-c2ccc(Br)cc2OC)oc2ccc(O)c(CN3CCCCC3)c12 | > 64 µg/mL | 
36 | O=C(NC1CC1)c1c(-c2ccccc2)oc2ccc(O)c(CN3CCCCC3)c12 | 8 µg/mL | 
37 | CCOC(=O)c1c(-c2ccccc2)oc2ccc3c(c12)CN(CC1CC1)CO3 | 1 µg/mL | IC50 (Vero): 8 µg/mL (≈ 21.2 µM); selectivity ratio [2]: 8
38 | O=c1oc2ccccc2c2oc3ccc4c(c3c12)CN(C1CCCC1)CO4 | 0.5 µg/mL | IC50 (Vero): 0.5 µg/mL (≈ 1.38 µM); selectivity ratio [2]: 1
39 | CCOC(=O)c1c(NC(=O)c2c(F)c(F)c(F)c(F)c2F)sc(C(N)=O)c1C |  | MIC [11]: 0.5 µM (≈ 0.211 µg/mL)
40 | CCOC(=O)c1c(-c2ccccc2)oc2ccc(O)c(CN3CCN(C)CC3)c12 | > 64 µg/mL | 
41 | O=c1oc2ccc(F)cc2c2oc3ccc4c(c3c12)CN(CC1CC1)CO4 | 16 µg/mL | 
42 | CCOC(=O)c1c(-c2ccccc2)oc2ccc(O)cc12 | > 64 µg/mL | 
43 | O=C(Nc1ccccc1)c1c(-c2ccccc2)oc2ccc(O)c(CN3CCCCC3)c12 | 8 µg/mL | 
44 | O=c1oc2ccccc2c2oc3ccc4c(c3c12)CN(C1CCCCC1)CO4 | 16 µg/mL | 
45 | CCNC(=O)c1c(-c2ccccc2)oc2ccc(O)c(CN3CCCCC3)c12 | 4 µg/mL | 
46 | O=c1oc2ccc(Cl)cc2c2oc3ccc4c(c3c12)CN(CC1CC1)CO4 | 16 µg/mL | 
47 | O=c1oc2ccccc2c2oc3ccc(O)cc3c12 | > 64 µg/mL | 
48 | COC(=O)c1c(NC(=O)c2c(F)c(F)c(F)c(F)c2F)sc2c1CCCCC2 |  | MIC [11]: 1 µM (≈ 0.419 µg/mL)
49 | O=c1oc2ccccc2c2oc3ccc4c(c3c12)CN(CC1CC1)CO4 | 2 µg/mL | 
